The source made the active and inactive calls. No cut-off for these calls is given here.
Key:
Clostridioides difficile [1] = assay: (§1) Suppression of relapse of Clostridioides difficile 630 infection in cefoperazone-treated C57BL/6J mouse model of recurrent Clostridioides difficile 630 infection assessed as reduction in microbial load (total vegetative cells plus spores) at 5 mg/kg, po for 5 days from day 4 to 9 after infection with spores measured on day 9; type: functional, organism-based
In short: (§2)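 Five-week-old C57BL/6J mice of both sexes given cefoperazone 0.5 mg/ml in drinking water for 5 days, then a 2-day washout. Oral challenge with C. difficile 630 spores on day 0. Oral gavage in 2-(hydroxypropyl)-cyclodextrin vehicle on days 4–9; n = 6 per group. Body weight recorded daily. Feces or cecal contents suspended 1:10 in PBS, serially diluted and plated on TCCFA, incubated anaerobically at 37°C for 24 h; results as CFU/g.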

Clostridioides difficile [2] = assay: as §1, with “spores) in cecal content” for “spores)”, “day day 14” for “day 9”; type: functional, organism-based; in short: as §2
Clostridioides difficile [3] = assay: (§3) Suppression of relapse of Clostridioides difficile 630 infection in cefoperazone-treated C57BL/6J mouse model of recurrent Clostridioides difficile 630 infection assessed as reduction in body weight loss at 5 mg/kg, po for 5 days from day 4 to 9 after infection with spores; type: functional, organism-based; in short: as §2
[4] = Effect on gut microbiota in cefoperazone-treated C57BL/6J mouse model of recurrent Clostridioides difficile 630 infection assessed as increase in abundance of group-Ruminococcaceae at 5 mg/kg, po for 5 days from day 4 to 9 after infection with spores measured on day day 14 by 16S rRNA Illumina sequencing analysis; type: ADME, organism-based; details: in vivo, 120 h
In short: (§4)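 Recurrent CDI model in cefoperazone-treated C57BL/6J mice challenged with strain 630 and gavaged on days 4–9 (n = 6 per group). Cecal tissue snips collected at necropsy underwent 16S rRNA gene community sequencing on Illumina MiSeq.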

[5] = AUC in non-antibioticc-treated C57Bl/6J mouse at 0.3 mg/kg, iv and measured after 5 mins to 24 hrs by LC/MS-SRM analysis; type: ADME, organism-based; parameters: time upper 24 hr, time lower 0.083 hr, dose 0.3 mg/kg, route intravenous; details: in vivo
In short: (§5)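 Non-antibiotic-treated C57Bl/6J mice given a single i.v. dose of 0.3 mg/kg; n = 3 per time point. Bled at 5, 10, 30 min and 1, 2, 4, 8, 24 h. Plasma mixed with 2 volumes acetonitrile containing internal standard, centrifuged, supernatant quantified by LC/MS-SRM.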

[6] = Instantaneous volume of distribution in non-antibioticc-treated C57Bl/6J mouse at 0.3 mg/kg, iv and measured after 5 mins to 24 hrs by LC/MS-SRM analysis; type: ADME, organism-based; details: in vivo; in short: as §5
[7] = Effect on gut microbiota in cefoperazone-treated C57BL/6J mouse model of recurrent Clostridioides difficile 630 infection assessed as increase in alpha-diversity at 5 mg/kg, po for 5 days from day 4 to 9 after infection with spores measured on day day 14 by 16S rRNA Illumina sequencing analysis; type: ADME, organism-based; details: in vivo, 120 h; in short: as §4
Clostridioides difficile [8] = assay: as §3, with “histopathological summary scores” for “body weight loss”, “spores measured on day day 14” for “spores”; type: functional, organism-based
In short: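 Recurrent CDI model in cefoperazone-treated C57BL/6J mice challenged with strain 630 and gavaged on days 4–9 (n = 6 per group). At necropsy on day 14, H&E-stained cecum and colon scored 0–4 each for edema, inflammatory cell infiltration and epithelial damage. Scoring done blinded by a veterinary pathologist.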

Clostridioides difficile [9] = assay: as §1, with “as incidence of animals with” for “as reduction in”, “spores) load below the limit of detection” for “spores)”, “day 13 post drug cessation” for “day 9”; type: functional; in short: as §2
[10] = MRT in non-antibioticc-treated C57Bl/6J mouse at 0.3 mg/kg, iv and measured after 5 mins to 24 hrs by LC/MS-SRM analysis; type: ADME, organism-based; details: in vivo; in short: as §5
Clostridioides difficile [11] = assay: as §3, with “group-Bacteroidaceae level” for “body weight loss”, “spores measured on day day 14” for “spores”; type: functional, organism-based; in short: as §4

O=C(Nc1cc(C(F)(F)F)c(Oc2ccc(Cl)cc2)c(C(F)(F)F)c1)c1cc(Cl)cc(Cl)c1O
Activity (Clostridioides difficile [1]): Active
Activity (Clostridioides difficile [2]): Active
Activity (Clostridioides difficile [3]): Active
Activity [4]: Non-Toxic
AUC [5]: 9.23 µM·h
Vc [6]: 8.5 mL
Activity [7]: Non-Toxic
Activity (Clostridioides difficile [8]): Active
Activity (Clostridioides difficile [9]): 50%
MRT [10]: 5.26 h
Activity (Clostridioides difficile [11]): Active

Source: ChEMBL document CHEMBL4610116, “Salicylanilide Analog Minimizes Relapse of Clostridioides difficile Infection in Mice” (J Med Chem, 2020)
